Kir21 block – Kir2.1 (mouse) channel inhibition | P35561 | HEK293-Kir2.1, FluxOR thallium flux fluorescence; hits give low values | B-score at 10 µM | 0.85% of 310,000 active | AID 1672;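 active = fluorescence ratio B-score at or below minus 3 SD of library scores, with starting-brightness B-score within 2 SD, cut at about -4.2 in these data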;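 also: channel flux triggered by added potassium and thallium sulfate stimulus; B-score of peak minus minimum fluorescence over baseline after thallium stimulus; more negative B-score means stronger Kir2.1 block with less thallium influx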
KCNK9 block – inhibitors of human KCNK9 two-pore domain potassium channel | Q9NPC2 | HEK293 KCNK9, FluxOR thallium flux fluorescence; hits give low values | B-score at 10 µM | 1.2% of 310,000 active;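 active = ratio B-score over 3 SD below the library mean, with starting fluorescence within 5 SD of its mean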;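 also: negative B-score means less thallium flux so channel inhibition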
Target sequence (Q9NPC2 whole entry, looked up, the tested form may be a part): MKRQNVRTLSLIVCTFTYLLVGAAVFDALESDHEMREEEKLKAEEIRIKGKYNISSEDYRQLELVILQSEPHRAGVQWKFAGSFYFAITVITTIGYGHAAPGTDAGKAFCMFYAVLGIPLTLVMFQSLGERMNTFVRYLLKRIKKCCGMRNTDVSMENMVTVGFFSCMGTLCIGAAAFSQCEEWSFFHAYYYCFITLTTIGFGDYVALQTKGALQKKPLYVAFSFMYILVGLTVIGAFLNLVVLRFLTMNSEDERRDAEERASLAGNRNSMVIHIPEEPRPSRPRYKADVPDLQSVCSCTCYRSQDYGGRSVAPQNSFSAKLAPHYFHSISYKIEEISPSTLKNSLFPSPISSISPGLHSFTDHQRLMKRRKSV
KCNQ1 inh – human KCNQ1 channel inhibition; 1.3% of 310,000 active; CHO-K1 KCNQ1, FluxOR thallium flux fluorescence; hits give high values; B-score at 10 µM;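 active = compounds whose thallium flux B-score, printed positive for inhibition, exceeds three library SD while starting fluorescence stays within three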;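 also: channel opened by potassium depolarization with thallium stimulus after 20 min compound exposure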
KCNQ1 pot – potentiates or activates the human KCNQ1 potassium channel; P51787; CHO-K1 KCNQ1, thallium flux FluxOR fluorescence; hits give high values; B-score at 10 µM; 0.35% of 310,000 active;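 active = fluorescence ratio B-score, a plate-corrected score, at least three library SD, with initial intensity B-score within 5 SD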
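Assay system: CHO-K1 cells stably expressing KCNQ1. Medium: assay buffer for compound exposure, DMSO matched across wells. Timing: 37 °C overnight plating, 90-min dark dye load, 20-min compound pretreatment. Signal: kinetic FluxOR fluorescence, 10 s baseline plus 110 s post-stimulus.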
hERG rescue – compounds protecting human hERG from proarrhythmic drug block; CHO-hERG, FluxOR thallium flux, dofetilide IC70 present; activation (rescue from dofetilide block), less the hit threshold, % at 10 µM; 0.51% of 310,000 active;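 active = activation above the mean of controls blocked by dofetilide plus 5 SD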;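 also: thallium influx through hERG after potassium depolarization seen as dye fluorescence rise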
KCNK3 block – human KCNK3 channel inhibition, primary screen | O14649 | CHO-KCNK3 thallium flux, FluxOR fluorescence; hits give low values | B-score at 10 µM | 0.84% of 340,000 active | AID 602410;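 active = B-score under library mean minus 4 SD, starting fluorescence ratio at most library mean plus 5 SD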;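 also: more negative B-score means stronger inhibition of thallium flux through KCNK3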
Of the large screens only hits and unclear results are named; the others gave an inactive call. Compounds with a hit are over-represented: about 3.7% of the library has one in this group of screens.

CCCNCC1C(Oc2ccc(Cl)cc2Cl)C(=O)N1c1cccc(C)c1C (stereo not drawn)	KCNK9 block -6.7
Cc1c(Br)cccc1NC(=O)c1sccc1-n1cccc1	none
O=C(CSCc1cccc(Cl)c1)Nc1ccccc1-c1ccccc1	Kir21 block -5.7
CNC(=O)c1c(C)noc1C	none
CCC[C@H](CN[C@@H](CNC)[C@H](C)CC)NCCc1cc(C(F)(F)F)cc(C(F)(F)F)c1	Kir21 block -4.24
O=C(c1ccc2c(c1)OCO2)C1CCCN(Cc2ccc(OC(F)F)cc2)C1 (stereo not drawn)	Kir21 block -10
Cc1cc(N2CCCCCC2)n2nc(C)c(-c3ccccc3)c2n1	none
CCSc1cc(N2CC(C)OC(C)C2)nc(-c2ccccc2Cl)n1 (stereo not drawn)	KCNK3 block -9.1
COc1ccc(Nc2nc(-c3cccs3)nc3ccccc23)cc1S(=O)(=O)N1CCOCC1	KCNK3 block -11.3
Cc1ccnc(NC(=O)c2ccc(S(=O)(=O)c3ccccc3)cc2)c1	none
O=C(OCC(=O)N1CCCC1=O)c1cc2ccccc2o1	none (no result: Kir21 block, KCNK9 block, KCNQ1 inh, KCNQ1 pot, hERG rescue)
O=C(COc1ccc(Cl)cc1)Nc1ccc2c(c1)nc1n2CCOC1	none
CS(=O)(=O)N(Cc1cccc(CN(C(C(=O)O)c2ccccc2)S(C)(=O)=O)c1)C(C(=O)O)c1ccccc1 (stereo not drawn)	none
CCCCN(C)C(=O)CCCc1c[nH]c2ccccc12	KCNK9 block -7.8
O=C(CN1CCCC1)Nc1ccccc1C(=O)c1ccccc1	none
O=C(CCN1CCc2ccccc2CC1)c1ccc2c(c1)OCCO2	KCNQ1 pot 10
Nn1c(-c2ccccc2)nc2cc(Cl)ccc2c1=O	none
O=C(Nc1nc2ccsc2c(=O)s1)c1ccc(F)cc1	none
COc1cccc(CC2(CO)CCN(C(=O)NC3CCCCC3)CC2)c1	hERG rescue 8.7
Nc1nc2n(n1)C(=O)CC(c1ccc(Cl)cc1)N2 (stereo not drawn)	hERG rescue 5.0
Cn1cnc([N+](=O)[O-])c1S(=O)(=O)c1ccc(Cl)cc1	Kir21 block -6.8
Cc1cccc(-c2n[nH]c(=S)n2/N=C/c2cccs2)c1	KCNQ1 pot 9
Cc1ccc(N(CC(=O)Nc2cc(Cl)ccc2Oc2ccccc2)S(C)(=O)=O)cc1C	KCNK9 block -7.5
CN(C)/N=C/c1ccc([N+](=O)[O-])cc1[N+](=O)[O-]	none
Cc1nc2c(n1C1CCCCC1)C(=O)c1ccccc1C2=O	none
CCCC1CC(C)(c2csc(Nc3ccc(OCC)cc3)n2)OC1=O (stereo not drawn)	KCNK9 block -7.7
CCOC(=O)c1n[nH]n2c1nc(=S)c1ccccc12	KCNQ1 pot 34, hERG rescue 23.3
COc1cccc(-c2nnc(Nc3nc4c(F)cccc4s3)o2)c1	KCNQ1 pot 35, hERG rescue 40
O=C1/C(=C\c2ccccc2)SC(=S)N1CCC(=O)N1CCCCC1CCO (stereo not drawn)	none
COc1ccc(Cl)cc1NC(=O)CN(C)C(=O)c1cc2c(F)cccc2s1	KCNK3 block -8.8 (no result: Kir21 block, KCNK9 block, KCNQ1 inh, KCNQ1 pot, hERG rescue)
Cc1cccc(S(=O)(=O)NC2CCCCCCC2)c1	none
O=C(Nc1ccc2ccccc2c1)c1ccc2[nH]c(=O)c(=O)[nH]c2c1	none
CCOC(=O)c1cc(-c2nnc(-c3ccc(Oc4ccccc4)cc3)o2)c(C)nc1C	KCNK3 block -10
O=C(Nc1cccc(-c2nnc(-c3ccco3)o2)c1)c1ccccc1	KCNK9 block -6.9
CCOC(=O)N1CCN(C(=O)c2cn(CC)c3ccc(S(=O)(=O)N4CCOCC4)cc3c2=O)CC1	none
O=C(CN1CCOCC1)Nc1ccccc1F	none
Cc1ccc(-n2[nH]c(C)c(/C=N/Nc3ccc([N+](=O)[O-])cc3[N+](=O)[O-])c2=O)cc1	KCNQ1 inh 7
C=C1[C@@H](C)C2[C@H](Cc3ccccc3)NC(=O)[C@]23OC(=O)CC[C@H](O)CCC[C@H](C)C/C=C/[C@H]3[C@@H]1O (stereo partly drawn)	KCNQ1 pot 60 (no result: KCNK3 block)
COc1ccc(CCNc2ncnc3c2c(C)c(C)n3CCO)cc1OC	none
COc1ccc2cc(C3=CCCCC3)ncc2c1	none (no result: Kir21 block, KCNK9 block, KCNQ1 inh, KCNQ1 pot, hERG rescue)
O=c1ccc(N=Nc2ccccc2)ccc1O	KCNQ1 pot 79, hERG rescue 49
CCC1(C)Cc2c(sc3nc(SC)[nH]c(=S)c23)CO1 (stereo not drawn)	KCNQ1 pot 74, hERG rescue 49 (no result: KCNK3 block)
COc1cc(C2Nc3ccccc3C(=O)N2c2ccccc2OC)ccc1O (stereo not drawn)	none
O=C1c2ccccc2NC(c2ccc(Br)s2)N1O (stereo not drawn)	KCNQ1 pot 22, hERG rescue 20.6
COc1ccc(-c2ccc(/C=N/NC(=O)c3cccnc3)o2)c([N+](=O)[O-])c1	hERG rescue 16
O=C(CSc1nc2ccccc2n1Cc1ccccc1)N/N=C/c1ccccc1C(=O)O	none
CCCCCc1ccc(C(=O)CCCC)c(=S)[nH]1	KCNQ1 pot 17, hERG rescue 35
O=C(COC(=O)c1ccc(Br)cc1)NCCN1C(=O)CSC1=O	hERG rescue 7.3
CCOCCCNC(=O)c1cn(CC)c2ccc(S(=O)(=O)N(C)C3CCCCC3)cc2c1=O	KCNQ1 inh 7
CCOC(=O)C1CCC(=O)C1 (stereo not drawn)	none (no result: Kir21 block, KCNK9 block, KCNQ1 inh, KCNQ1 pot, hERG rescue)
Cc1ccc(S(=O)(=O)NC(=O)COc2ccccc2C)c(C)c1	none
Cc1sc2nc(CN3CCOCC3)[nH]c(=S)c2c1C	KCNQ1 pot 43, hERG rescue 52.5
COc1ccc2oc(C(=O)N3CCN(C/C=C/c4ccccc4)CC3)c(C)c2c1	none (no result: Kir21 block, KCNK9 block, KCNQ1 inh, KCNQ1 pot, hERG rescue)
COc1ccc(C2c3[nH]c4ccccc4c3CCN2C(=O)Cc2nonc2C)c(F)c1 (stereo not drawn)	none
COc1cc(C(=O)NCCC(c2ccccc2)c2ccccc2)cc(OC)c1OC	none
O=C(Nc1cccc(NC(=O)c2ccco2)c1)c1ccccc1	KCNK9 block -7.6
O=C(CCC(=O)N1CCOc2ccc(Cl)cc21)NCCCN1CCN(c2ccccc2F)CC1	none
Cc1ccc(CN2C(=O)C(Cc3ccccc3)Nc3ncnc(N4CCN(c5ccccc5)CC4)c32)cc1 (stereo not drawn)	none
O=C(/C=C/c1cn(CC(O)CN2CCOCC2)c2ccccc12)c1cccs1 (stereo not drawn)	KCNQ1 inh 6 (no result: KCNK3 block)
COc1ccc(Cl)cc1NC(=O)COC(=O)CCc1cc(OC)c(OC)c(OC)c1	Kir21 block -4.94
COc1ccc(-c2cc3ncnc(Cl)c3s2)cc1	none
COC(=O)c1cc(S(=O)(=O)NC2CCCCC2)cn1C	none
CCC1CCC2(CC1)NC(CO)(CO)CO2 (stereo not drawn)	KCNQ1 pot 8
COc1cc(OC)c(NC(=O)c2cc3ccccc3cc2O)cc1Cl	KCNK3 block -9.2 (no result: Kir21 block, KCNK9 block, KCNQ1 inh, KCNQ1 pot, hERG rescue)

Bioassay records deposited in PubChem by Johns Hopkins Ion Channel Center.
